The source made the active and inactive calls. The rule behind the calls is not given here.
Key:
[1] = tested on: PC-3; assay: Antiproliferative activity against human PC3 cells at 100 uM after 72 hrs by MTT assay; type: functional; conditions: PC-3, 72 h
How it was run: (§1)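 PC3 prostate cancer cells kept in RPMI 1640 with 10% fetal calf serum at 37 °C, 5% CO₂. Seeded at 1.8 × 10⁴ cells/well, grown 3 days, then serum-starved 24 h to synchronize. Exposed to compounds at 1, 10, 50 and 100 µM (as solubility allows) in <0.1% DMSO for 72 h. Growth read by colorimetric MTT test.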

[2] = tested on: Blood; assay: Induction of profen release in human whole blood at 10 uM after 22 hrs by HPLC; type: functional
How it was run: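 Same blood pool as the COX inhibition runs. Compound incubated 22 h, then the free profen released was measured as a percentage ratio.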

[3] = tested on: PC-3; assay: Antiproliferative activity against human PC3 cells after 72 hrs by MTT assay; type: functional, cell-based; conditions: PC-3, 72 h; how it was run: as §1
[4] = biological target: Prostaglandin G/H synthase 1 (Homo sapiens, UniProt P23219); assay: Inhibition of COX1 in human whole blood; type: tissue-based
[5] = biological target: T1, Prostaglandin G/H synthase 2 (Homo sapiens, UniProt P35354); assay: Inhibition of COX2 in human whole blood; type: tissue-based
T1 sequence (P35354 whole entry): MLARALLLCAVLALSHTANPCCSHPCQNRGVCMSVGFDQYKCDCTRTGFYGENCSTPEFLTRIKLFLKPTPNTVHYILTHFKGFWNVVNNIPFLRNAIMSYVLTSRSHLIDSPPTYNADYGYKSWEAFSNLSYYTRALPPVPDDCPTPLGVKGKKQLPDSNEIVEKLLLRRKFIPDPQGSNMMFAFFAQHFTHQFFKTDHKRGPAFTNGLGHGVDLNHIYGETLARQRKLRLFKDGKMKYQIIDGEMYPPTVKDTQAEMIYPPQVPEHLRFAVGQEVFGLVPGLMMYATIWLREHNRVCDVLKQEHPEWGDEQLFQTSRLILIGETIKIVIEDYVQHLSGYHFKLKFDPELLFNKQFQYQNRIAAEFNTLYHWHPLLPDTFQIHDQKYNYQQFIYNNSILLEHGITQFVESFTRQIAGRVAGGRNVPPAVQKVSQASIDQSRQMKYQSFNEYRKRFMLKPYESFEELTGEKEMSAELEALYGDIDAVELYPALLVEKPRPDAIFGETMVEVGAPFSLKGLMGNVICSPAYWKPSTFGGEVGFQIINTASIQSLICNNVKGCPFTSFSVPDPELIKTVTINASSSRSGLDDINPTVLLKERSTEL

[6] = tested on: Blood; assay: Induction of nitric oxide release in human whole blood after 6 hrs by EPR spectroscopy; type: functional, tissue-based

Chain of Prostaglandin G/H synthase 1 (P23219 whole entry): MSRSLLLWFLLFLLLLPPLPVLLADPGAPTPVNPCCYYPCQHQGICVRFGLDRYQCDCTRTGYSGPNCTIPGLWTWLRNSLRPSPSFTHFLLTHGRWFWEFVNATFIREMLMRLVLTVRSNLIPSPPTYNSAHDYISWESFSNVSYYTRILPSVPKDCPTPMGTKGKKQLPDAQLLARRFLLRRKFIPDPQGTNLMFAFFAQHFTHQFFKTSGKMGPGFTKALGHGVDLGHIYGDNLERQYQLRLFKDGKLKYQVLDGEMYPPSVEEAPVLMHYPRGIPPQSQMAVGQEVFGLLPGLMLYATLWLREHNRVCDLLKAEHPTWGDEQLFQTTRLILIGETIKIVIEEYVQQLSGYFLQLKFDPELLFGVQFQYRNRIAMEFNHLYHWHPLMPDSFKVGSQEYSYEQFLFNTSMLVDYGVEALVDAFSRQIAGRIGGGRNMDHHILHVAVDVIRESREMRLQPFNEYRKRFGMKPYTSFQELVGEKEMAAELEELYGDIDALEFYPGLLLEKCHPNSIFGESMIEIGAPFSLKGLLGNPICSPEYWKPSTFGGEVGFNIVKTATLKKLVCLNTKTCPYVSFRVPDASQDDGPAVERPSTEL

IC50 [3] [nM] | IC50 [4] [nM] | IC50 [5] [nM] | SMILES | inhibition at 100 µM [1] [%] | Activity [2] [%] | Activity [6]
– | – | – | CC(C(=O)O)c1cccc(C(=O)c2ccccc2)c1 (stereo not drawn) [KETOPROFEN] | 0 | – | –
– | – | – | CC(C(=O)O)c1ccc2c(c1)[nH]c1ccc(Cl)cc12 (stereo not drawn) [CARPROFEN] | 5 | – | –
48000 | 110000 | 65000 | CC(C(=O)OCCO[N+](=O)[O-])c1ccc2c(c1)[nH]c1ccc(Cl)cc12 (stereo not drawn) | – | 88 | –
– | 450 | 770 | CC(C(=O)OCCO[N+](=O)[O-])c1cccc(C(=O)c2ccccc2)c1 (stereo not drawn) | 26 | 73 | –
– | 570 | 4560 | CC(COC(=O)C(C)c1ccc(C(=O)c2cccs2)cc1)O[N+](=O)[O-] (stereo not drawn) | 13 | 86 | –
48000 | 123000 | 45000 | CC(COC(=O)C(C)c1ccc2c(c1)[nH]c1ccc(Cl)cc12)O[N+](=O)[O-] (stereo not drawn) | – | 100 | –
– | 480 | 2700 | CC(C(=O)OCC(CO[N+](=O)[O-])O[N+](=O)[O-])c1ccc(C(=O)c2cccs2)cc1 (stereo not drawn) | 33 | 73 | –
– | 600 | 730 | CC(COC(=O)C(C)c1cccc(C(=O)c2ccccc2)c1)O[N+](=O)[O-] (stereo not drawn) | 26 | 70 | Active
– | 580 | 5800 | CC(C(=O)OCCO[N+](=O)[O-])c1ccc(C(=O)c2cccs2)cc1 (stereo not drawn) | 7 | 46 | –
– | 560 | 2750 | CC(C(=O)O)c1ccc(C(=O)c2cccs2)cc1 (stereo not drawn) [SUPROFEN] | 0 | – | –
– | 580 | 740 | CC(C(=O)OCC(CO[N+](=O)[O-])O[N+](=O)[O-])c1cccc(C(=O)c2ccccc2)c1 (stereo not drawn) | 21 | 79 | –
